From PubChem
TRPC6 inhibitor – inhibitors of mouse TRPC6 channel; HEK293-TRPC6, membrane potential dye, ACh-evoked depolarization; active compounds read low; B-score at 10 µM; hit rate 1.1% among 310,000;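 active = B-score under library mean minus 3 SD, initial fluorescence not abnormally high, positive integrated signal ratio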;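 note: B-score derived from integrated fluorescence ratio over the kinetic read; more negative B-score means stronger inhibition of depolarization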
Target sequence (Q61143 whole entry, looked up): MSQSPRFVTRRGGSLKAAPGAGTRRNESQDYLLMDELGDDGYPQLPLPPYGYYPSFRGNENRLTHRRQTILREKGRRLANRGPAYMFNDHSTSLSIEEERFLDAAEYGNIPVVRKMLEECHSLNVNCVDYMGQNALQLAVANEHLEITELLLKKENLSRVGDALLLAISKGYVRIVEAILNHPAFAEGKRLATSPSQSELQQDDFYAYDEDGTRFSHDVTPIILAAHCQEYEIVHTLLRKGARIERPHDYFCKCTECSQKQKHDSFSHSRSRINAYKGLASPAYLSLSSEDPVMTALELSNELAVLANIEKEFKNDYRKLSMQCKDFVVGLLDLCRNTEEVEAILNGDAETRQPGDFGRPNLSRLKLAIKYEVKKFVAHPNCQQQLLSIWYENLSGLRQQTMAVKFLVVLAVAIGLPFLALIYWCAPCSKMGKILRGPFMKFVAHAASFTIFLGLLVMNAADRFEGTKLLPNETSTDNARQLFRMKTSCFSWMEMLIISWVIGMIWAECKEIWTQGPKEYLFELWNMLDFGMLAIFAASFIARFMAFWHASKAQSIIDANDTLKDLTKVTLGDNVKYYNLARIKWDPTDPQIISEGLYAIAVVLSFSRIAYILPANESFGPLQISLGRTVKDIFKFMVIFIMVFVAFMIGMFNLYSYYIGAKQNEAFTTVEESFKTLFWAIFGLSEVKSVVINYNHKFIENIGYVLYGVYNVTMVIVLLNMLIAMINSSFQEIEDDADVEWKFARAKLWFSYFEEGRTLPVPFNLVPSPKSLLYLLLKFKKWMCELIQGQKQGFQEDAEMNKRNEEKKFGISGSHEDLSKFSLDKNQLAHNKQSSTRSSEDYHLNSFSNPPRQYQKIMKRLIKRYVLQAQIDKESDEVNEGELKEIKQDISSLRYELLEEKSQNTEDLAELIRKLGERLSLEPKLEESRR
TRPC4 agonist – TRPC4 (mouse) channel activation | Q9QUQ5 | HEK293 TRPC4beta/mu-opioid, Fluo4 calcium fluorescence; active compounds read high | B-score at 10 µM | hit rate 0.49% among 310,000;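 active = B-score above 5 SD of library B-scores, and initial fluorescence ratio not above library mean plus 5 SD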;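 note: positive B-score marks a calcium rise read as TRPC4 activation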
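Assay system: HEK293 stable line with TRPC4beta plus mu-opioid receptor. Times: dye 45 min RT, read 110 s. Measured by: kinetic Fluo4 calcium fluorescence. Measure: B score of integrated ratio. Controls: assay buffer as low control, maximal DAMGO as high control.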
TRPC6 act – activators of mouse TRPC6 channel. HEK293-TRPC6 membrane potential dye fluorescence; active compounds read high. B-score at 10 µM. hit rate 0.13% among 310,000. AID 2550;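 active = B-score of the integrated fluorescence ratio above library mean plus 3 SD, and starting fluorescence ratio within library mean plus 5 SD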;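 note: higher score means more depolarization so channel activation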
TRPC4 PAM – TRPC4 (mouse) allosteric potentiation. HEK293 TRPC4beta/mu-opioid, DAMGO EC20, Fluo-4 Ca2+ flux; active compounds read high. B-score at 10 µM. hit rate 0.42% among 310,000. AID 2227;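 active = B-score of calcium response area above 5 SD of library B-scores, with initial fluorescence ratio within 5 SD of library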;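 note: B-score of integrated fluorescence ratio over time as area under calcium response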
TRPC4 block – inhibitors of mouse TRPC4 channel | HEK293 TRPC4beta/mu-opioid, DAMGO-evoked Fluo4 calcium flux; active compounds read low | B-score at 10 µM | hit rate 0.39% among 300,000 | AID 2247;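 active = B-score over 3 SD under the library average, no early fluorescence shift, positive overall ratio signal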
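Test system – stable TRPC4beta/mu-opioid receptor HEK293 cells · Probe or stimulus – DAMGO, a submaximal dose followed by a maximal one · Dosing – one concentration per compound · Signal – Fluo4 calcium fluorescence by kinetic imaging, 5 s 1 Hz baseline · Evaluation – per-well B score of integrated baseline-normalized Fluo4 ratio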
TRPC4 spec 2 – second selectivity test of TRPC6 inhibitors: effect on mouse TRPC4. HEK293 TRPC4/MOR, membrane potential dye fluorescence; channel activated by saturating DAMGO dose. inhibition, % at 10 µM. shares compounds with TRPC6 inhibitor. hit rate 42% among 920;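 active = compounds whose fluorescence signal differed from control wells by over 3 SD, either direction, in both duplicate plates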
TRPC4 spec – selectivity of TRPC6 inhibitors: effect on mouse TRPC4 | shares compounds with TRPC6 inhibitor | activity change, negative = inhibition, % at 10 µM | hit rate 61% among 920 | AID 2777 | HEK293 TRPC4/mu-opioid, membrane potential fluorescence;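 active = rise or fall in signal beyond 3 SD of buffer-only wells in both replicate plates, either sign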;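 note: integrated kinetic ratio of fluorescence range over baseline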
HEK293 MPD ctr 2-1 – second check of TRPC6 inhibitor effects in parental HEK293 cells; hit rate 31% among 920; AID 2779; parental HEK293 membrane potential dye fluorescence; maximal acetylcholine challenge after compound addition; shares compounds with TRPC6 inhibitor; signal change vs control, % at 10 µM;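 active = membrane potential signal moving either way by over 3 SD of the maximum-effect control, in both duplicate plates, meaning non-specific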
HEK293 MPD ctr-1 – counter-screen for TRPC6 inhibitors: effect in parental HEK293 cells; shares compounds with TRPC6 inhibitor; parental HEK293 membrane potential dye fluorescence; membrane potential signal change, % at 10 µM; hit rate 60% among 920; AID 2780;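 active = membrane potential signal shifting up or down by more than 3 SD of buffer-only wells, on both duplicate plates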
HEK293 MPD ctr-2 – counter-screen for TRPC6 modulators: effect in parental HEK293 cells. membrane potential signal change, % at 10 µM. membrane potential dye fluorescence. AID 488924. shares compounds with TRPC6 inhibitor. hit rate 51% among 2,400;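 active = membrane potential signal moves up or down beyond 5 SD from buffer-only wells, on both duplicate plates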
HEK293 MPD ctr 2-2 – second check of TRPC6 modulator effects in parental HEK293 cells. inhibition, % at 10 µM. hit rate 14% among 2,400. shares compounds with TRPC6 inhibitor. membrane potential dye fluorescence; after compound, maximal acetylcholine stimulation. AID 488926;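 active = membrane potential signal drops by more than 5 SD from the mean control signal, in both duplicate plates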;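 note: plate controls were acetylcholine ECmax control wells for no effect and buffer only wells for full effect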
TRPC4 ctr mod – mouse TRPC4 off-target activity of TRPC6 modulators. shares compounds with TRPC6 inhibitor. HEK293 TRPC4/mu-opioid, membrane potential fluorescence. percent change from control (negative = decrease, positive = increase), % at 10 µM. hit rate 69% among 2,400;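 active = membrane potential signal moved up or down beyond 5 SD of buffer control wells, in both duplicate plates, actives on both sides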;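 note: plate controls were assay buffer wells for no effect and DAMGO maximal-effect wells for full effect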
TRPC4 ctr inh 2 – second selectivity test of TRPC6 modulators against mouse TRPC4; shares compounds with TRPC6 inhibitor; HEK293 TRPC4/mu-opioid, membrane potential dye fluorescence; stimulated with maximal-effect DAMGO; inhibition, % at 10 µM; hit rate 55% among 2,400;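 active = drop in membrane potential signal beyond 5 SD of the control wells in both duplicate plates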;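 note: TRPC4 counter screen for TRPC6 hits run under conditions tuned for TRPC6 not TRPC4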
TRPC6 inh conf – mouse TRPC6 inhibitor confirmation. shares compounds with TRPC6 inhibitor. HEK293-TRPC6, membrane potential dye, ACh-evoked depolarization. inhibition, % at 10 µM. hit rate 43% among 3,300. AID 488960;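 active = fluorescence ratio falls more than 5 SD below the full-stimulation control mean, in both duplicate runs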;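 note: integrated fluorescence ratio of peak minus minimum over baseline after agonist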
TRPC6 act conf – mouse TRPC6 activator confirmation | activation, % at 10 µM | HEK293-TRPC6 membrane potential dye fluorescence, FDSS | hit rate 11% among 2,800 | shares compounds with TRPC6 inhibitor;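 active = ratio signal rise beyond 5 SD above unstimulated control wells' mean, seen in both duplicate runs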;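 note: plate controls were buffer EC0 wells for no effect and acetylcholine ECmax response for full effect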
Starred values were filed as active, the others as inactive; i = inactive; / = no result shown. Shown are actives, neighbours in structure and some others; about 2.3% of the full set was active somewhere.

SMILES	TRPC6 inhibitor	TRPC4 agonist	TRPC6 act	TRPC4 PAM	TRPC4 block	HEK293 MPD ctr-2	HEK293 MPD ctr 2-2	TRPC4 ctr mod	TRPC4 ctr inh 2	TRPC6 inh conf	TRPC6 act conf	others
Cc1ccccc1-c1nc(CS(=O)(=O)CC(=O)NCCCN2CCOCC2)c(C)o1	i	i	i	i	i	/	/	/	/	/	/
Cc1ccc(/C=C2\SC(=S)N(CCCC(=O)Nc3ccccc3C(=O)O)C2=O)cc1	i	i	i	i	i	/	/	/	/	/	/
O=C(NCc1ccco1)c1cc2cc3ccc(Cl)cc3nc2o1	i	i	i	i	i	/	/	/	/	/	/
Cn1c(=O)[nH]c(=O)c2c1nc(N1CCN(Cc3ccccc3)CC1)n2CCSc1ncccn1	-7.9*	i	i	i	i	-329%*	96%*	-59%*	62%*	58%*	i
CC(C(=O)Nc1ccccc1C(F)(F)F)N1CCN(C)CC1 (stereo not drawn)	i	i	i	i	i	/	/	/	/	/	/
CN1c2cccc3cccc(c23)N(C)C1(C)C	i	i	i	i	i	/	/	/	/	/	/
CCN1CCN(c2ccc(NC(=O)c3ccc(Br)o3)cc2)CC1	i	i	i	i	i	/	/	/	/	/	/
CCOC(=O)c1c(NC(=O)CSc2ncn[nH]2)sc(C(C)=O)c1C	i	i	i	i	i	/	/	/	/	/	/
COc1ccc(CCC(C)NC2CCCCCCC2)cc1 (stereo not drawn)	-5.7*	i	i	i	i	289%*	i	64%*	76%*	56%*	/
C[C@]12CCC[C@H](O1)c1c(cc3c(c1O)C(=O)c1c(O)cc(O)cc1C3=O)O2	i	i	13*	i	i	274%*	i	58%*	i	i	91%*
Nc1c2c(nc3ccn(Cc4ccccc4)c(=O)c13)CCC2	-7.5*	i	i	i	i	/	/	/	/	73%*	i	TRPC4 spec 2=72%*;TRPC4 spec=-22%*;HEK293 MPD ctr 2-1=-10%*;HEK293 MPD ctr-1=-353%*
CN1CCN(c2ccccc2NC(=O)c2cc3ccccc3o2)CC1	-13*	i	i	i	i	/	/	/	/	72%*	i	TRPC4 spec 2=25%*;TRPC4 spec=-22%*;HEK293 MPD ctr 2-1=i;HEK293 MPD ctr-1=-212%*
COc1ccccc1NC(=O)CC1COc2ccccc2O1 (stereo not drawn)	i	i	i	i	i	/	/	/	/	/	/
Cc1c(OCC(=O)N2C[C@H]3C[C@@H](C2)c2cccc(=O)n2C3)ccc2c3c(c(=O)oc12)CCCC3	-7*	i	i	i	i	/	/	/	/	77%*	/	TRPC4 spec 2=i;TRPC4 spec=5.1%*;HEK293 MPD ctr 2-1=17%*;HEK293 MPD ctr-1=5.9%*
CSc1ccc(C2Nc3cccc4cccc(c34)N2)cc1	-7*	i	i	i	i	/	/	/	/	i	i	TRPC4 spec 2=i;TRPC4 spec=-11%*;HEK293 MPD ctr 2-1=i;HEK293 MPD ctr-1=-138%*
COc1ccc(C2=Nn3c([n+](C)c4ccccc43)SC2)cc1	-7.1*	i	i	i	i	/	/	/	/	109%*	i	TRPC4 spec 2=66%*;TRPC4 spec=-20%*;HEK293 MPD ctr 2-1=-36%*;HEK293 MPD ctr-1=-338%*
Cc1ccc(C(=O)NNC(=O)c2cccc(C)c2)cc1	i	i	i	i	i	/	/	/	/	/	/
COC(=O)c1[nH]c2ccc(Br)cc2c1NC(=O)C(C)N1CCN(C2CCCCC2)CC1 (stereo not drawn)	-7.6*	i	i	i	i	/	/	/	/	88%*	i	TRPC4 spec 2=42%*;TRPC4 spec=-18%*;HEK293 MPD ctr 2-1=29%*;HEK293 MPD ctr-1=-144%*
Cc1cc2nc3ccc(N(C)C)cc3nc2cc1N	-6.4*	i	i	i	i	-82%*	i	-42%*	i	i	i
COCCNC(=O)c1cc2c(=O)n3cccc(C)c3nc2n(Cc2ccncc2)c1=N	-11*	i	i	i	i	/	/	/	/	i	i	TRPC4 spec 2=78%*;TRPC4 spec=-11%*;HEK293 MPD ctr 2-1=-118%*;HEK293 MPD ctr-1=-230%*
CCOC(=O)c1cnc2c(Cl)cccc2c1NCCN(C)C	-9.2*	i	i	i	i	/	/	/	/	73%*	i	TRPC4 spec 2=68%*;TRPC4 spec=-26%*;HEK293 MPD ctr 2-1=18%*;HEK293 MPD ctr-1=-448%*
CCOC(=O)N1CCC(N(C(=O)Nc2ccc(Cl)c(Cl)c2)C(C)CC)CC1 (stereo not drawn)	-6.4*	i	i	i	i	i	i	i	i	i	i
COCc1ccc(CN2CCCC(CO)(Cc3cccc(Cl)c3)C2)o1 (stereo not drawn)	i	i	i	i	i	/	/	/	/	/	/
COc1cccc(CNc2nc3ccccc3n2C)c1O	-5.7*	i	i	i	i	i	i	i	43%*	i	i
O=S(=O)(c1ccc(NC(=S)N/N=C/c2c3ccccc3cc3ccccc23)cc1)N1CCOCC1	i	i	i	i	i	/	/	/	/	/	/
CC(C)(C)c1ccc(OCc2ccc(C(=O)N3CCOCC3)o2)cc1	i	i	i	i	i	/	/	/	/	/	/
CC1CCN(CC(=O)Nc2ccc(N3CCCCCC3)cc2)CC1	-5.4*	i	i	i	i	i	i	-17%*	38%*	i	i
N=c1c2c(n(Cc3ccccc3)c3c1CCC3)CCC2	-7.6*	i	i	i	-6*	/	/	/	/	65%*	i	TRPC4 spec 2=68%*;TRPC4 spec=-24%*;HEK293 MPD ctr 2-1=20%*;HEK293 MPD ctr-1=-394%*
CC1CCN(CCCNC(=O)C2CC(=O)N(CCc3ccccc3)C2)CC1 (stereo not drawn)	i	i	i	i	i	/	/	/	/	/	/
